The structures appear in SMILES notation. Activity calls are given as the source filed them. No rule for the calls is given here.

For assay [1], the target named is T1, Corticotropin-releasing factor receptor 1 (Homo sapiens) (UniProt P34998).
T1 sequence (whole entry): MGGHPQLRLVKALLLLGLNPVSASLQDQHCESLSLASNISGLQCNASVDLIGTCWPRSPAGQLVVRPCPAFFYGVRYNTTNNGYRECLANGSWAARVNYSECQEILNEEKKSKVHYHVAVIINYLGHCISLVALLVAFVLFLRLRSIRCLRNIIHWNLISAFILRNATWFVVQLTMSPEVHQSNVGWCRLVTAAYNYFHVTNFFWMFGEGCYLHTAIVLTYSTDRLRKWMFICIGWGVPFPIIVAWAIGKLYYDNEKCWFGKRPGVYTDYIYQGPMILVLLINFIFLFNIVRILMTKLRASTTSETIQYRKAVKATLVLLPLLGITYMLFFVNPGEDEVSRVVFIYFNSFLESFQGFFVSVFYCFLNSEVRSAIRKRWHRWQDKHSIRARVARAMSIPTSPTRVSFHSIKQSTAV
Kind of assay: Antagonist activity at human CRF1 receptor expressed in human IMR-32 cells assessed as inhibition of CRF-stimulated cAMP production. Format: functional, cell-based.

For assay [2], the target named is T2, Corticotropin-releasing factor receptor 1 (Homo sapiens, UniProt P34998).
T2 sequence (P34998 whole entry): T1 sequence (whole entry)
Kind of assay: Displacement of [125I] Tyr-o-CRF from human […] expressed in human IMR-32 cells after 100 mins. The assay is classed as cell-based. A digest of the protocol:
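Membranes from transformed IMR-32 cells incubated with 100 pM [125I]Tyr-o-CRF and increasing test-compound concentrations, 100 min, 25 °C. Buffer: 50 mM Tris pH 7.2, 10 mM MgCl2, 0.5% BSA, 0.005% Triton X-100, aprotinin, leupeptin. Stopped with ice-cold 50 mM Tris pH 7.4, 0.2% BSA. Nonspecific binding defined with o-CRF. Values given as Ki.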

Turning to `Cc1cc(C)c(-n2c(Cl)cn3c(CN(C)CCc4ccccn4)c(C(F)(F)F)nc23)c(C)c1`, in assay [1], the result was Active. The same compound showed an inhibitory constant (Ki) in assay [2] of 4300 nM.
On to `Cc1cc(C)c(-n2c(Cl)cn3c(CN(C)CCc4ccncc4)c(C(F)(F)F)nc23)c(C)c1`, for which, in assay [1], the result was Active. The compound further returned a Ki in assay [2] of 7600 nM.
For the compound `CCCN(Cc1ccccc1)Cc1c(C(F)(F)F)nc2n(-c3c(C)cc(C)cc3C)c(Cl)cn12`, the outcome in assay [1] was Active. The compound further displayed an inhibitory constant (Ki) in assay [2] of 170 nM.
Take `CCCN(Cc1c(C(F)(F)F)nc2n(-c3c(C)cc(C)cc3C)c(Cl)cn12)CC(F)(F)F`: the outcome in assay [1] was Active. In addition, the Ki in assay [2] is 8.3 nM.
The like results for `Cc1cc(C)c(-n2c(Cl)cn3c(CN(CCC(F)(F)F)Cc4ccc(F)cc4)c(C(F)(F)F)nc23)c(C)c1` were, in that order, “Active” and 34 nM.
On to `CCCN(Cc1c(C(F)(F)F)nc2n(-c3c(C)cc(C)cc3Cl)c(Cl)cn12)CC1CC1`, for which the result in assay [1] was Active. Moreover, the Ki in assay [2] worked out at 4.2 nM.
For `CCCN(Cc1ccc(F)cc1)Cc1c(C(F)(F)F)nc2n(-c3c(C)cc(C)cc3C)c(Cl)cn12`, in that order: “Active” and 350 nM.
Regarding `Cc1cc(C)c(-n2c(Cl)cn3c(CN(CCC(F)(F)F)Cc4cccc(F)c4)c(C(F)(F)F)nc23)c(C)c1`, the outcome in assay [1] was Active. For the same compound, in assay [2], the Ki came to 49 nM.
On to `Cc1cc(C)c(-n2c(Cl)cn3c(CN(Cc4ccc(F)cc4)CC(F)(F)F)c(C(F)(F)F)nc23)c(C)c1`, for which the result in assay [1] was Active. In assay [2], this compound came in with an inhibition constant Ki of 160 nM.
The like results for `CCN(CCc1ccccc1)Cc1c(C(F)(F)F)nc2n(-c3c(C)cc(C)cc3C)c(Cl)cn12` were, in that order, “Active” and 6 nM.
For the compound `CCCN(Cc1ccc(Cl)cc1)Cc1c(C(F)(F)F)nc2n(-c3c(C)cc(C)cc3C)c(Cl)cn12`, the result in assay [1] was Active. In assay [2], the Ki was found to be 28 nM.
As for `Cc1cc(C)c(-n2c(Cl)cn3c(CN(CCc4ccccc4)CC(F)(F)F)c(C(F)(F)F)nc23)c(C)c1`, the result in assay [1] was Active. The compound also displayed a Ki in assay [2] of 350 nM.
For `Cc1cc(C)c(-n2c(Cl)cn3c(CN(CCC(F)(F)F)CC4CC4)c(C(F)(F)F)nc23)c(C)c1`, in that order: “Active” and 16 nM.
Regarding `CCCN(CC1CC1)C(=O)c1c(C)nc2n(-c3c(C)cc(C)cc3C)c(Cl)cn12`, the outcome in assay [1] was Active. In addition, affinity in assay [2] was put at a Ki of 61 nM.
For `C=CCN(CCC)Cc1c(C(F)(F)F)nc2n(-c3c(C)cc(C)cc3C)c(Cl)cn12`, in that order: “Active” and 4.5 nM.
Regarding `CCCCN(Cc1ccccc1)Cc1c(C(F)(F)F)nc2n(-c3c(C)cc(C)cc3C)c(Cl)cn12`, the result in assay [1] was Active. The compound also yielded a Ki in assay [2] of 130 nM.
The like results for `Cc1cc(C)c(-n2c(Cl)cn3c(CN(CCC4CC4)CC(F)(F)F)c(C(F)(F)F)nc23)c(C)c1` were, in that order, “Active” and 6.3 nM.
The like results for `CCN(Cc1c(C(F)(F)F)nc2n(-c3c(C)cc(C)cc3C)c(Cl)cn12)CC1CCC1` were, in that order, “Active” and 16 nM.
For the compound `Cc1cc(C)c(-n2c(Cl)cn3c(CN(C)Cc4ccccc4)c(C(F)(F)F)nc23)c(C)c1`, the outcome in assay [1] was Active. Besides, in assay [2], the Ki was 160 nM.
As for `Cc1cc(C)c(-n2c(Cl)cn3c(CN4CCOCC4)c(C(F)(F)F)nc23)c(C)c1`, in assay [1], the outcome was Active. The Ki in assay [2] worked out at 1700 nM.
For `CCCN(CCc1ccccc1)Cc1c(C(F)(F)F)nc2n(-c3c(C)cc(C)cc3C)c(Cl)cn12`, in that order: “Active” and 21 nM.
For `Cc1cc(C)c(-n2c(Cl)cn3c(CN(C)CCc4ccccc4)c(C(F)(F)F)nc23)c(C)c1`, in that order: “Active” and 150 nM.
Turning to `C=CCN(CC=C)Cc1c(C(F)(F)F)nc2n(-c3c(C)cc(C)cc3C)c(Cl)cn12`, the result in assay [1] was Active. This compound had a Ki in assay [2] of 13 nM.
Take `CCCN(CCC(F)(F)F)Cc1c(C(F)(F)F)nc2n(-c3c(C)cc(C)cc3C)c(Cl)cn12`: the outcome in assay [1] was Active. In assay [2], this compound registered an inhibitory constant (Ki) of 12 nM.
For `CCCN(Cc1c(C(F)(F)F)nc2n(-c3c(C)cc(C)cc3C)c(Cl)cn12)CC1CCC1`, in that order: “Active” and 5.3 nM.
For `CCCN(CCOC)Cc1c(C(F)(F)F)nc2n(-c3c(C)cc(C)cc3C)c(Cl)cn12`, the result in assay [1] was Active. In assay [2], this compound displayed a Ki of 32 nM.
As to `Cc1cc(C)c(-n2c(Cl)cn3c(CN4CCSCC4)c(C(F)(F)F)nc23)c(C)c1`, in assay [1], the result was Active. Moreover, in assay [2], the Ki was determined as 920 nM.
`Cc1cc(C)c(-n2c(Cl)cn3c(CN4CCCCC4C)c(C(F)(F)F)nc23)c(C)c1` (stereo unspecified): the outcome in assay [1] was Active. This compound also yielded a Ki in assay [2] of 1600 nM.
Turning to `CCCN(Cc1c(C(F)(F)F)nc2n(-c3c(C)cc(C)cc3C)ccn12)CC1CC1`, the result in assay [1] was Active. The compound further displayed a Ki in assay [2] of 470 nM.
As to `CCCN(CCC)Cc1c(C(F)(F)F)nc2n(-c3c(C)cc(C)cc3C)c(Cl)cn12`, the outcome in assay [1] was Active. The same compound displayed a Ki in assay [2] of 69 nM.
On to `Cc1cc(C)c(-n2c(Cl)cn3c(CN4CCCCC4)c(C(F)(F)F)nc23)c(C)c1`, for which the outcome in assay [1] was Active. In assay [2], the inhibition constant Ki is 1200 nM.
Turning to `CCN(Cc1c(C(F)(F)F)nc2n(-c3c(C)cc(C)cc3C)c(Cl)cn12)CC1CC1`, in assay [1], the result was Active. Further, the Ki in assay [2] amounted to 9 nM.
Regarding `Cc1cc(C)c(-n2c(Cl)cn3c(CN(CC4CC4)CC(F)(F)F)c(C(F)(F)F)nc23)c(C)c1`, the result in assay [1] was Active. For the same compound, the Ki in assay [2] came to 5.2 nM.
Regarding `CCCCN(CC)Cc1c(C(F)(F)F)nc2n(-c3c(C)cc(C)cc3C)c(Cl)cn12`, the outcome in assay [1] was Active. Affinity in assay [2] was put at a Ki of 78 nM.
For `CCCN(Cc1c(C(F)(F)F)nc2n(-c3c(C)cc(C)cc3C)c(Cl)cn12)CC(F)(F)C(F)(F)F`, in that order: “Active” and 440 nM.
Regarding `CCCN(CC1CC1)C(=O)c1c(C(F)(F)F)nc2n(-c3c(C)cc(C)cc3C)c(Cl)cn12`, the result in assay [1] was Active. This compound also gave a Ki in assay [2] of 33 nM.
Take `CCN(Cc1ccccc1)Cc1c(C(F)(F)F)nc2n(-c3c(C)cc(C)cc3C)c(Cl)cn12`: the result in assay [1] was Active. This compound also gave a Ki in assay [2] of 350 nM.
The like results for `CCCCN(C)Cc1c(C(F)(F)F)nc2n(-c3c(C)cc(C)cc3C)c(Cl)cn12` were, in that order, “Active” and 310 nM.
For `Cc1cc(C)c(-n2c(Cl)cn3c(CN(CCC4CC4)CCC(F)(F)F)c(C(F)(F)F)nc23)c(C)c1`, in that order: “Active” and 110 nM.
On to `Cc1cc(C)c(-n2c(Cl)cn3c(CN4CC=CCC4)c(C(F)(F)F)nc23)c(C)c1`, for which the outcome in assay [1] was Active. Also, the affinity in assay [2] corresponds to a Ki of 760 nM.
Turning to `CCCN(Cc1ccc([N+](=O)[O-])cc1)Cc1c(C(F)(F)F)nc2n(-c3c(C)cc(C)cc3C)c(Cl)cn12`, the result in assay [1] was Active. In assay [2], this compound came in with a Ki of 150 nM.
`Cc1cc(C)c(-n2c(Cl)cn3c(CN(C)CCc4cccnc4)c(C(F)(F)F)nc23)c(C)c1`: in assay [1], the result was Active. Besides, in assay [2], the Ki amounted to 1900 nM.
For `CCCN(CCC1CC1)Cc1c(C(F)(F)F)nc2n(-c3c(C)cc(C)cc3C)c(Cl)cn12`, in that order: “Active” and 53 nM.

The Ki is a measure of affinity in units of concentration, obtained from inhibition or displacement. Higher therefore signals lower affinity.

These data come from ChEMBL document CHEMBL1155541, “Discovery of 6-chloro-2-trifluoromethyl-7-aryl-7H-imidazo[1,2-a]imidazol-3-ylmethylamines, a novel class of corticotropin-releasing factor receptor type 1 (CRF1R) antagonists” (Bioorg Med Chem Lett, 2010).
